Experimental data from different studies.
Each line is one published result; the experiments were not run side by side. pIC50: −log10 of the molar value.
Read-out: cell growth or viability

| SMILES | cell line | method | time | endpoint | value |
| --- | --- | --- | --- | --- | --- |
| Fc1ccc2c(-c3ncc(-c4ccccc4)o3)nn(Cc3ccccc3)c2c1 | human Fibroblast |  | 48 h | pIC50 | 3.70 |
| Cc1nc2ccc(-c3ccc(F)cc3)cc2c(O)c1C(=O)O | MDA-MB-468 | MTT | 48 h | pIC50 | ≤ 4.00 |
| OCc1ccc(-c2nn(Cc3ccc(F)cc3)c3ccccc23)o1 | RBE | ATP luminescence |  | pIC50 | 5.89 |
| OC1CCN(c2ccc(/C=N/NC(=S)Nc3ccc(Cl)cc3)cc2)CC1 | BEAS-2B | MTT | 24 h | pIC50 | 4.86 |
| COc1cccc2c1C(=O)c1c(O)c3c(c(O)c1C2=O)C[C@@](O)(C(=O)CO)C[C@@H]3O[C@H]1C[C@H](N)[C@H](O)[C@H](C)O1 | SGC-7901 |  | 96 h | pIC50 | 6.59 |
| CCOC(=O)c1c(C)nc2ccc(-c3ccc(F)cc3)cc2c1O | MDA-MB-468 | MTT | 48 h | pIC50 | 5.30 |
| Cc1noc(-c2nn(Cc3ccc(Cl)cc3Cl)c3ccccc23)n1 | human Fibroblast |  | 48 h | pIC50 | 3.83 |
| C/C(=N\CCNCC/N=C(\C)c1c(O)c2ccccc2oc1=O)c1c(O)c2ccccc2oc1=O | BEAS-2B | MTT | 48 h | pIC50 | 4.88 |
| OCc1ccc(-c2nn(Cc3ccccc3)c3cccc(Cl)c23)o1 | RBE | ATP luminescence |  | pIC50 | 5.22 |
| COc1cccc2c1C(=O)c1c(O)c3c(c(O)c1C2=O)C[C@@](O)(C(=O)CO)C[C@@H]3O[C@H]1C[C@H](N)[C@H](O)[C@H](C)O1 | BEAS-2B | MTT | 48 h | pIC50 | 5.39 |
| OCc1ccc(-c2nn(Cc3cccc(Cl)c3)c3ccccc23)o1 | RBE | ATP luminescence |  | pIC50 | 5.85 |
| CC(=O)ON=C1C=CC(=C(C#N)c2ccccc2)C=C1 | human Fibroblast | MTT | 24 h | IC50 | 25.9 µg/mL |
| OCc1ccc(-c2nn(Cc3ccccc3Cl)c3ccccc23)o1 | RBE | ATP luminescence |  | pIC50 | 5.84 |
| COc1cc(C2C3=C(COC3=O)N(CCO)c3cc4c(cc32)CCC4)cc(OC)c1OC (centres unmarked) | MDA-MB-468 | ATP luminescence | 48 h | pIC50 | 7.00 |
| c1ccc(Cc2nnc(-c3nn(Cc4ccccc4)c4ccccc34)o2)cc1 | human Fibroblast |  | 48 h | pIC50 | 3.20 |
| COc1ccc(Cn2nc(-c3ccc(CO)o3)c3ccccc32)cc1 | RBE | ATP luminescence |  | pIC50 | 5.95 |
| OCn1cncn1 | BEAS-2B | MTT | 24 h | pIC50 | < 3.10 |
| NCc1ccc(-c2nn(Cc3ccccc3)c3ccccc23)o1 | RBE | ATP luminescence |  | pIC50 | 5.62 |
| c1ccc(Cn2nc(-c3nc(-c4ccccc4)n[nH]3)c3ccccc32)cc1 | human Fibroblast |  | 48 h | pIC50 | 4.14 |
| CC(C)CNC(=S)N/N=C/c1ccc(N2CCC(O)CC2)cc1 | BEAS-2B | MTT | 24 h | pIC50 | 4.97 |
